Assay [1] concerns Mus musculus. Briefly: Compound was evaluated for the inhibition of Locomotion-Screen falloff test by ip route. It counts as functional. Put shortly: (§1)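 Unfasted male Swiss–Webster mice, 20–30 g, nine per dose in three groups of three, received 10, 30 or 100 mg/kg ip as parent compound in 0.2% methocel, 1 h before testing; controls got methocel. Screen test: percent of mice falling from a screen inverted 180° during 60 s. Then locomotion was read by actophotometer over 1 h as percent inhibition versus vehicle. Graded bands: 60–100% = A.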

A further assay relates to Rattus norvegicus. Briefly: Evaluated for anticonvulsant activity to protect all rats tested, when administered subcutaneously. It counts as functional.
The subject of assay [2] is Mus musculus. Put plainly: Compound was evaluated for the inhibition of Locomotion-Screen falloff test, at dose (mg/Kg) = 30; 60-100%. Format: functional. Put shortly: as §1
For assay [3], the species on record is Mus musculus. Briefly: Central nervous system depressant activity. Format: functional. In outline: (§2)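 Male albino Webster mice, 20–26 g, groups of five, given ip doses of 250, 125, 63 mg/kg and lower until no effect was seen. Doses were calculated as active component and given in 0.9% saline or 100% propylene glycol. Observers scored motor activity, ataxia, depression, reflexes, posture, muscle tone and responses to noise, touch, restraint and transfer over 15–60 min. Survivors were held 24 h for a provisional acute toxicity level.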

For assay [4], the system named is Mus musculus. Briefly: Compound was evaluated for the inhibition of Locomotion-Screen falloff test, at dose (mg/Kg) = 10; 60-100%. Format: functional. Put shortly:
as §1

Assay [5] relates to Mus musculus. Briefly: Compound was evaluated for the inhibition of Locomotion-Screen falloff test, at dose (mg/Kg) = 30; 0-30%. It counts as functional. In outline:
as §1

The test system of assay [6] is Mus musculus. Briefly: Compound was evaluated for the inhibition of Locomotion-Screen falloff test, at dose (mg/Kg) = 10; 0-30%. Format: functional. Put shortly:
as §1

The subject of assay [7] is Mus musculus. Put plainly: Compound was evaluated for the inhibition of Locomotion-Screen falloff test, at dose (mg/Kg) = 100; 60-100%. It counts as functional. In outline: as §1
Assay [8] relates to Mus musculus. Briefly: Compound was evaluated for the inhibition of Locomotion-Screen falloff test, at dose (mg/Kg) = 10. It counts as functional. Put shortly: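 Swiss-Webster male mice (20–30 g, unfasted), 9 per dose in three groups of three; 10 mg/kg ip in 0.2% methocel, dosed as parent compound, 1 h before testing; methocel-injected controls. Inverted wire screen (180° rotation, 60 s) scored as percent falling off. Then actophotometer counts over 1 h give percent inhibition versus vehicle; graded A = 60–100%.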

Assay [9] has as its system Mus musculus. Put plainly: Compound was evaluated for the inhibition of Locomotion-Screen falloff test, at dose (mg/Kg) = 100; 31-59%. Format: functional. In outline:
as §1

The test system of assay [10] is Mus musculus. Put plainly: Compound was evaluated for the inhibition of Locomotion-Screen falloff test, at dose (mg/Kg) = 10; 31-59%. It counts as functional. Put shortly: as §1
Assay [11] deals with Mus musculus. Put plainly: Compound was evaluated for the inhibition of Locomotion-Screen falloff test, at dose (mg/Kg) = 30; 31-59%. It counts as functional. In outline: as §1
Assay [12] deals with Mus musculus. Put plainly: Compound was evaluated for central nervous system depressant activity at 250 mg/kg; c=Quiet at 250 mg/kg. Format: functional, organism-based. Put shortly: as §2

One may read the ED50 as the midpoint of the dose-response relation. Read a high ED50 as a need for a large dose. Broadly, the Inhibition is the change of the read-out against control, counted positive when it falls. Low values mean a response near the control, high ones a response far below the control.

In the assay with Mus musculus [1], `Cc1nn(C)c(N)c1C(=O)c1ccccc1F` came in with a median effective dose (ED50) of 9.4 mg/kg. Further, the Activity with Rattus norvegicus worked out at 250 mg/kg; in the assay filed under Mus musculus [3], 32 mg/kg. The Inhibition in the assay with Mus musculus [2] and with Mus musculus [4] was 60% in each case.
With `Cc1nn(C)c(N)c1C(=O)c1ccc(Cl)cc1`, the Activity in the assay on Rattus norvegicus and in the assay filed under Mus musculus [3] was 125 mg/kg each time. The figures for the Inhibition in the assay with Mus musculus [5], in the assay on Mus musculus [6] and in the assay on Mus musculus [7] were 0%, 0% and 60%, respectively.
The molecule `O=c1[nH]c2ccccc2n1C1CCN(CCCC(c2ccc(F)cc2)c2ccc(F)cc2)CC1` [PIMOZIDE] showed an ED50 in the assay on Mus musculus [8] of 5.9 mg/kg. For the same molecule, the Inhibition in the assay on Mus musculus [4] is 60%.
`CCc1nn(C)c(N)c1C(=O)c1cccc(F)c1`: the results for the Activity in the assay with Rattus norvegicus and in the assay filed under Mus musculus [3] were 500 mg/kg and 63 mg/kg, respectively.
On to `Cc1nn(C)c(N)c1C(=O)c1ccccc1Cl`, for which the Activity with Rattus norvegicus is 125 mg/kg; in the assay listed under Mus musculus [3], 63 mg/kg. Besides, the Inhibition worked out at 0% in the assay with Mus musculus [5], 0% in the assay on Mus musculus [6] and 60% in the assay on Mus musculus [7].
Take `CCCn1nc(C)c(C(=O)c2ccccc2C)c1N`: the Activity stood at 63 mg/kg with Rattus norvegicus and 16 mg/kg in the assay listed under Mus musculus [3].
For the molecule `CCCn1nc(C)c(C(=O)c2ccccc2Br)c1N`, the values for the Activity in the assay with Rattus norvegicus and in the assay filed under Mus musculus [3] were 32 mg/kg and 8 mg/kg, respectively.
`CC(C)c1nn(C)c(N)c1C(=O)c1ccccc1Cl` had an Activity in the assay filed under Mus musculus [3] of 63 mg/kg.
On to `Cc1nn(C)c(N)c1C(=O)c1cccc(Cl)c1`, for which the Inhibition with Mus musculus [9] was determined as 31%; with Mus musculus [5] it was 0%; with Mus musculus [6], 0%. Also, the Activity in the assay on Rattus norvegicus was 63 mg/kg; in the assay filed under Mus musculus [3] it was 125 mg/kg.
In turn, `Cc1nn(C)c(N)c1C(=O)c1cccs1` displayed an ED50 in the assay on Mus musculus [1] of 34.2 mg/kg. Besides, the Inhibition in the assay with Mus musculus [2] is recorded as 60%; with Mus musculus [6] it was 0%; in the assay with Mus musculus [7], 60%. This molecule also showed an Activity in the assay listed under Mus musculus [3] of 8 mg/kg.
For the molecule `CCCn1nc(C)c(C(=O)c2ccccc2OC)c1N`, the Activity in the assay on Rattus norvegicus was 125 mg/kg; in the assay listed under Mus musculus [3], 16 mg/kg.
For the molecule `Cc1nn(C)c(N)c1C(=O)c1ccccc1Br`, the Inhibition in the assay on Mus musculus [9] is 31%; in the assay on Mus musculus [5], 0%; in the assay with Mus musculus [10], 31%. Further, the figures for the Activity with Rattus norvegicus and in the assay listed under Mus musculus [3] were 125 mg/kg and 63 mg/kg, respectively.
For the molecule `CCc1nn(C)c(N)c1C(=O)c1ccccc1`, the Inhibition amounted to 31% in the assay with Mus musculus [9], 60% in the assay with Mus musculus [2] and 31% in the assay on Mus musculus [10]. In addition, the Activity with Rattus norvegicus came out at 250 mg/kg; in the assay listed under Mus musculus [3], 16 mg/kg.
Consider `CCCCn1nc(C)c(C(=O)c2cccc(Cl)c2)c1N`, for which the values for the Activity with Rattus norvegicus and in the assay filed under Mus musculus [3] were 500 mg/kg and 32 mg/kg, respectively.
Regarding `Cc1nn(C)c(N)c1C(=O)c1ccccc1`, the values for the Activity in the assay with Rattus norvegicus and in the assay filed under Mus musculus [3] were 500 mg/kg and 63 mg/kg, respectively. Besides, the Inhibition in the assay with Mus musculus [6] is reported as 0%; in the assay with Mus musculus [7], 60%; in the assay with Mus musculus [11] it was 31%.
Turning to `CCc1nn(C)c(N)c1C(=O)c1ccccc1F`, the Inhibition with Mus musculus [9] turned out to be 31%; in the assay on Mus musculus [5], 0%; with Mus musculus [6] it was 0%. Besides, the Activity in the assay with Rattus norvegicus was found to be 250 mg/kg; in the assay listed under Mus musculus [3], 32 mg/kg.
As for `Cc1nn(-c2ccccc2)c(N)c1C(=O)c1ccccc1Cl`, the Activity in the assay listed under Mus musculus [3] worked out at 250 mg/kg.
`Cn1nc(-c2ccccc2)c(C(=O)c2ccccc2Cl)c1N` gave an Activity in the assay filed under Mus musculus [3] of 250 mg/kg.
`COc1cccc(C(=O)c2c(C)nn(C)c2N)c1Cl`: the results for the Activity with Rattus norvegicus and in the assay filed under Mus musculus [3] were 250 mg/kg and 32 mg/kg, respectively.
On to `COc1ccccc1C(=O)c1c(C)nn(C)c1N`, for which the figures for the Inhibition with Mus musculus [9], with Mus musculus [6] and in the assay on Mus musculus [11] were 31%, 0% and 31%, respectively. Moreover, the Activity in the assay on Rattus norvegicus came to 125 mg/kg; in the assay filed under Mus musculus [3], 32 mg/kg.
Take `Cc1nn(C)c(N)c1C(=O)c1ccccc1C(F)(F)F`: the Activity in the assay with Rattus norvegicus was found to be 250 mg/kg; in the assay listed under Mus musculus [3], 125 mg/kg. Further, the Inhibition in the assay with Mus musculus [6] was found to be 0%; in the assay on Mus musculus [7], 60%; in the assay on Mus musculus [11], 31%.
Regarding `Cc1nn(C)c(N)c1C(=O)c1cccc(C(F)(F)F)c1`, the values for the Inhibition in the assay with Mus musculus [9], in the assay on Mus musculus [5] and with Mus musculus [6] were 31%, 0% and 0%, respectively. For the same molecule, the Activity in the assay with Rattus norvegicus was determined as 125 mg/kg; in the assay listed under Mus musculus [3], 4 mg/kg.
Turning to `CCCn1nc(C)c(C(=O)c2ccc(Cl)cc2)c1N`, the Activity was found to be 32 mg/kg with Rattus norvegicus and 16 mg/kg in the assay listed under Mus musculus [3].
`CSc1ccc2c(c1)N(CCC1CCCCN1C)c1ccccc1S2` (configuration not stated) [THIORIDAZINE] came in with a 50% effective dose (ED50) with Mus musculus [1] of 2.9 mg/kg. For the same molecule, the Inhibition in the assay on Mus musculus [4] turned out to be 60%.
With `CCn1nc(C)c(C(=O)c2ccccc2Cl)c1N`, the results for the Activity in the assay on Rattus norvegicus and in the assay filed under Mus musculus [3] were 16 mg/kg and 32 mg/kg, respectively.
On the same counts, the results for `Cc1nn(C(C)C)c(N)c1C(=O)c1ccccc1Cl` are 500 mg/kg and 63 mg/kg.
`CCCCc1nn(C)c(N)c1C(=O)c1ccccc1Cl` registered an Activity in the assay on Rattus norvegicus of 125 mg/kg.
For the molecule `Cc1ccccc1C(=O)c1c(C)nn(C)c1N`, the results for the Activity in the assay with Rattus norvegicus and in the assay listed under Mus musculus [3] were 125 mg/kg and 32 mg/kg, respectively. Moreover, the Inhibition in the assay on Mus musculus [5] is recorded as 0%; in the assay with Mus musculus [10] it was 31%; in the assay with Mus musculus [7], 60%.
In the case of `Cc1nn(C2CCCCC2)c(N)c1C(=O)c1ccccc1Cl`, the Activity entry with Mus musculus [12] is “Quiet at 250mg/kg”.
Regarding `CCCCn1nc(C)c(C(=O)c2ccccc2Cl)c1N`, the Activity in the assay on Rattus norvegicus came out at 125 mg/kg; in the assay listed under Mus musculus [3] it was 8 mg/kg.
On the same counts, the results for `CCc1nn(C)c(N)c1C(=O)c1ccccc1Cl` are 500 mg/kg and 63 mg/kg.
Take `CCCn1nc(C)c(C(=O)c2ccccc2Cl)c1N`: the Activity with Rattus norvegicus turned out to be 32 mg/kg; in the assay filed under Mus musculus [3], 8 mg/kg.
`Cc1nn(C)c(N)c1C(=O)c1ccsc1` registered an Activity in the assay listed under Mus musculus [3] of 16 mg/kg.
With `CCCn1nc(C)c(C(=O)c2cccs2)c1N`, the Activity came to 125 mg/kg in the assay on Rattus norvegicus and 250 mg/kg in the assay filed under Mus musculus [3].
For `CCCn1nc(C)c(C(=O)c2ccccc2C(F)(F)F)c1N`, the Activity in the assay on Rattus norvegicus was 63 mg/kg; in the assay listed under Mus musculus [3], 8 mg/kg.
`CCCc1nn(C)c(N)c1C(=O)c1ccccc1Cl`: the results for the Activity in the assay with Rattus norvegicus and in the assay listed under Mus musculus [3] were 125 mg/kg and 32 mg/kg, respectively.
Consider `CCCn1nc(C)c(C(=O)c2cccc(OC)c2Cl)c1N`, for which the Activity was found to be 63 mg/kg with Rattus norvegicus and 16 mg/kg in the assay listed under Mus musculus [3].

The values above are taken from ChEMBL document CHEMBL1122509, “(1,3-Dialkyl-5-amino-1H-pyrazol-4-yl)arylmethanones. A series of novel central nervous system depressants” (1984).
